{"source": "paper PMC2788160", "about": "(Nutrition Research and Practice, 2009)", "key": {"Caco-2 cell monolayer": {"test_system": "Caco-2 cell monolayer", "experiment": "Apical-to-basolateral uptake in Caco-2 differentiated monolayer", "format": "in vitro ADME, human", "conditions": "for Absorption percent: Caco-2 cells over 1 hour; for Conc. of aloin in basolateral side / Conc. of aloe-emodin in basolateral side: 1 hr, 37℃", "in_short": "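Caco-2 (passages 26-48; high-glucose DMEM, 10% FBS, 1% nonessential amino acids) on Transwell inserts at 5×10^4 cells/cm2, 18-24 days; TEER >550 Ω·cm2. Apical compound at 5, 10, 50 µM final (DMSO, diluted in HBSS, pH 6.0); basolateral HBSS pH 7.4; 1 hr, 37℃. C18 HPLC with/without sulfatase H-5 (45 min, 37℃) gives parent and conjugates; % absorption = basolateral×100/apical concentration.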"}, "[1]": {"test_system": "everted gut sac (rat small intestine)", "experiment": "Everted gut sac model uptake into serosal side", "format": "in vitro ADME", "conditions": "10 µM, 1 hr; Fig. 2", "in_short": "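Rats fasted overnight; small intestine flushed with 0.9% NaCl, everted in warm oxygenated TC 199 medium, filled, cut into ~2.5 cm sacs from upper/mid-jejunum (12-15 per experiment). Sacs incubated 1 hr, 37℃ in 6 ml oxygenated medium with 10 µM compound; serosal fluid collected, volume from sac weights. HPLC with/without sulfatase (difference = conjugates); uptake per mg tissue protein (modified Lowry, BSA standard).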"}}}
{"smiles": "CC(=O)Cc1cc(=O)c2c(C)cc(O)c([C@@H]3O[C@H](CO)[C@@H](O)[C@H](O)[C@H]3O)c2o1", "note": "[aloesin]", "values": [{"measurement": "Absorption percent", "setting": "Caco-2 cell monolayer; 5 μM", "result": 7.61, "unit": "%"}, {"measurement": "Absorption percent", "setting": "Caco-2 cell monolayer; 10 μM", "result": 13.64, "unit": "%"}, {"measurement": "Absorption percent", "setting": "Caco-2 cell monolayer; 50 μM", "result": 8.14, "unit": "%"}, {"measurement": "% absorption in everted gut sac compared to Caco-2 monolayer", "setting": "[1]", "result": "more aloesin were shown to be absorbed in the gut sac compared to the Caco-2 monolayer"}]}
{"smiles": "O=C1c2c(O)cccc2C([C@@H]2O[C@H](CO)[C@@H](O)[C@H](O)[C@H]2O)c2cc(CO)cc(O)c21", "note": "(stereo partly shown) [aloin]", "values": [{"measurement": "Conc. of aloin in basolateral side", "setting": "Caco-2 cell monolayer; 5 μM apical treatment", "result": 0.11, "unit": "nmol/cm^2 culture area"}, {"measurement": "Conc. of aloin in basolateral side", "setting": "Caco-2 cell monolayer; 10 μM apical treatment", "result": 0.42, "unit": "nmol/cm^2 culture area"}, {"measurement": "Conc. of aloin in basolateral side", "setting": "Caco-2 cell monolayer; 50 μM apical treatment", "result": 1.99, "unit": "nmol/cm^2 culture area"}]}
{"smiles": "O=C1c2cccc(O)c2C(=O)c2c(O)cc(CO)cc21", "note": "[aloe-emodin]", "values": [{"measurement": "Conc. of aloe-emodin in basolateral side", "setting": "Caco-2 cell monolayer; 5 μM apical treatment", "result": 0.13, "unit": "nmol/cm^2 culture area"}, {"measurement": "Conc. of aloe-emodin in basolateral side", "setting": "Caco-2 cell monolayer; 10 μM apical treatment", "result": 0.86, "unit": "nmol/cm^2 culture area"}, {"measurement": "Conc. of aloe-emodin in basolateral side", "setting": "Caco-2 cell monolayer; 50 μM apical treatment", "result": 2.51, "unit": "nmol/cm^2 culture area"}]}
